GPR7 antagonist = human neuropeptides B/W receptor 1 antagonism | P48145 | GPR7-expressing cells, fluorescence antagonist assay | inhibition, % at 4.4 µM | actives 1.1% (n = 290,000); in the data active = inhibition above about 16%, passing the limit was not always enough;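 also: cells stimulated with the agonist NPW; 0% = agonist with vehicle and 100% = vehicle without agonist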
MPTP inh = blocks calcium-induced mitochondrial swelling | isolated mouse mitochondria, Ca2+ swelling absorbance, 30 min | inhibition, % at 10 µM | actives 1.4% (n = 360,000);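 active = inhibition of 50% or more, scaled per plate between neutral and stimulator controls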;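 also: 0% = DMSO wells given calcium and 100% = 1 mM EGTA wells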
CHO parental Ca = counter-screen: ATP calcium response change in parental CHO cells | parental CHO-K1, ATP-induced calcium, Fluo-8 fluorescence | inhibition, % at 5.6 µM | actives 0.63% (n = 330,000) | AID 463079;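 active = inhibition above that plate's mean sample inhibition plus 3 SD, cut at about 26% in these data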;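 also: 0% = ATP-challenged DMSO wells and 100% = DMSO wells without ATP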
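Material – parental CHO cells · Reagent – ATP stimulus · Compound – single nominal dose of 5.6 µM per compound · Detection – Fluo-8 fluorescence · Read-out basis – percent inhibition of calcium signal · Controls – ATP-challenged DMSO wells low, unchallenged DMSO wells high · Repeats – no replicates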
OX1R antag-1 = human HCRTR1 antagonism; actives 0.43% (n = 330,000); inhibition, % at 5 µM; CHO/OX1R cells, Fluo-8 calcium fluorescence, orexin A; O43613;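 active = inhibition above its plate's threshold, mean inhibition of all tested compounds on the plate plus 3 SD, cut at about 37% in these data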;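 also: 0% = orexin A challenge wells and 100% = SB-334867-A antagonist wells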
Target sequence (O43613 whole entry, looked up): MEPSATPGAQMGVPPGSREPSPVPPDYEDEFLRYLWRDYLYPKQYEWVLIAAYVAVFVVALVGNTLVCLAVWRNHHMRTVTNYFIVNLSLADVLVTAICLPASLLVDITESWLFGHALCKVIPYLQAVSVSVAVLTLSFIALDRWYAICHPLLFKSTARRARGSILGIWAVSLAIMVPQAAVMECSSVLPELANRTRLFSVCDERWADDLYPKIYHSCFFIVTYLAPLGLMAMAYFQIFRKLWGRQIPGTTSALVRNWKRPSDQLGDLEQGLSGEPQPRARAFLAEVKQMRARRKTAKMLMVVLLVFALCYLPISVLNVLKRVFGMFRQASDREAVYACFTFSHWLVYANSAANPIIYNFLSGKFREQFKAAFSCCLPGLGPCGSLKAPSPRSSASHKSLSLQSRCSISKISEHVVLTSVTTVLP
OX1R antag-2 = blocks the human orexin 1 receptor; OX1R-expressing cells, FRET antagonist read-out; O43613; actives 1.8% (n = 330,000); inhibition, % at 6.6 µM; in the data active = inhibition mostly above about 38%, no sharp cut-off; inactive = mostly below about 40%;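 also: 0% = agonist challenge alone and 100% = reference antagonist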
* hit, by the source's call; x = no result given. The list is not random: actives were taken first. Their share in the collection is about 3.8%.

SMILES | GPR7 antagonist | MPTP inh | CHO parental Ca | OX1R antag-1 | OX1R antag-2
Cc1ccc(NC(=O)c2cc(=O)[nH]c3ccccc23)cc1C | 1.7 | 0.0 | x | x | x
N/C(=N\S(=O)(=O)c1cc(C(F)(F)F)cc(C(F)(F)F)c1)c1ccncc1 | -11.1 | 3.3 | -3.1 | -11.2 | 0.1
CN1CCN(NC(=O)c2cc([N+](=O)[O-])cc([N+](=O)[O-])c2)CC1 | -12.7 | -0.2 | -8.8 | -4.5 | 71.3*
Cc1cc(NC(=O)CCC(=O)N(Cc2ccco2)C(C(=O)NC2CCCCC2)c2ccccc2)no1 (configuration not stated) | -3.8 | 0.4 | -20.9 | -18.4 | 52.7*
Cc1c(C(=O)OCC(=O)N(C)Cc2ccccc2)oc2ccccc12 | x | 0.6 | -11.7 | 25.9 | 60.2*
CCOc1ccc(CCNC(=O)CN(C)S(=O)(=O)c2cccc3nsnc23)cc1OCC | -9.0 | 1.3 | -25.2 | -20.3 | 24.6
COc1ccc2[nH]c3c(c2c1)CCN1C(=O)C(CC(=O)NCCc2ccccn2)C[C@H](C(=O)N2CCCCC2)[C@@]31C (some centres not stated) | x | -0.3 | -22.9 | -18.7 | 8.1
O=C(c1ccc(Br)o1)N1CCN(CCc2ccncc2)CC1 | 7.3 | -1.0 | 7.9 | -4.2 | -8.3
CN(CC(=O)NCCc1ccc(S(N)(=O)=O)cc1)S(=O)(=O)c1cccc2nsnc12 | 17.5 | 0.2 | 8.6 | -19.5 | 58.6*
Cc1cccc(C=Nc2ccc3c4c(cccc24)CC3)c1O | -4.7 | 7.1 | 38.9* | 54.0* | 17.3
COCCNC(=O)C(c1ccc(F)cc1)N(Cc1ccco1)C(=O)CCC(=O)Nc1nccs1 (configuration not stated) | -11.7 | 3.8 | -12.8 | 25.9 | 60.4*
CC(=O)Nc1ccc(Nc2ncc([N+](=O)[O-])c(Nc3ccc(NC(C)=O)cc3)n2)cc1 | -8.3 | -2.1 | -11.0 | -15.3 | 9.3
COc1c(C)cc(Br)cc1C(=O)Nc1cccc(NC(=O)c2ccco2)c1 | -16.4 | -1.7 | -13.6 | 5.7 | 11.4
CCOC(=O)c1nn(-c2ccc(C)c(C)c2)c(=O)c(C#N)c1C | -3.6 | 2.2 | -17.9 | -29.9 | 43.7*
N=c1c(C(=O)NCc2ccccc2)cc2c(=O)n3ccccc3nc2n1CCCN1CCOCC1 | x | -0.9 | 0.4 | -12.4 | 45.2*
CN(C)S(=O)(=O)c1cccc(COC(=O)Cc2c(F)cccc2Cl)c1 | 0.4 | -0.2 | 45.4* | -14.4 | 31.9
CCOc1ccc(C(C)=O)cc1CSC(=N)N | -8.9 | 0.1 | -9.0 | -10.5 | 12.4
CN(C)c1ccc(Nc2ncnc3ccc(Br)cc23)cc1 | -25.6 | -0.9 | -5.4 | -21.7 | 26.6
O=C(CNC(=O)c1ccc2c(c1)OCO2)N/N=C/c1cc(Br)ccc1O | -9.0 | 1.0 | 7.2 | 3.5 | 48.0*
CCC(=O)Nc1ccc(C(=O)NNC(=O)c2cccc(C)c2)cc1 | 9.0 | -0.3 | -0.6 | -6.6 | 0.8
CCN(CC)C(=O)COc1ccc(-c2nnc(Nc3ccc(OC)c(C(=O)NC)c3)c3ccccc23)cc1 | 18.9* | -0.1 | -24.2 | -35.4 | 8.0
Cc1cccc(-c2ncc(CN3CCN(C4CCCC4)C(CCO)C3)cn2)c1 (configuration not stated) | 8.5 | 1.1 | -25.2 | -29.4 | 16.5
CCCN(CCC)CCCNC(=O)C1CCN(S(=O)(=O)c2cccc3nsnc23)CC1 | -15.5 | -0.8 | -1.3 | -2.2 | 40.0*
CCOC(=O)c1[nH]c(C)c(CN(C(C)=O)c2ccc(OCC)cc2)c1C | 22.1* | 0.2 | -13.3 | -23.0 | 8.7
O=S(=O)(c1ccc(-c2ccccn2)s1)N1CCC2(CC1)OCCO2 | -12.7 | 6.1 | -9.5 | -9.5 | 2.0
SMILES | GPR7 antagonist | MPTP inh | CHO parental Ca | OX1R antag-1 | OX1R antag-2
O=C(NCC[C@H]1CC[C@@H](NC(=O)C2CCOCC2)[C@@H](CO)O1)Nc1ccc(Cl)cc1 | x | 10.7 | x | x | x
O=C(C1CCCN(S(=O)(=O)c2cccc3cccnc23)C1)N1CCc2ccccc21 (configuration not stated) | -6.1 | -0.9 | 2.0 | 9.5 | 70.3*
COc1cc(/C=C2\SC(=N)N(c3ccc4c(c3)OCO4)C2=O)cc(OC)c1O | -6.5 | 6.8 | -1.4 | -8.6 | 50.9*
CCCOc1ccc(CCCN=C(N)N)cc1Cl | -7.9 | 2.3 | -7.7 | -2.4 | -2.3
Cc1cc(OCc2nnc(SC(C)C(=O)O)n2Cc2ccccc2)ccc1Cl (configuration not stated) | 3.9 | 0.9 | x | x | x
Cc1ccccc1NC(=O)CNC(=O)c1ccc(C(F)(F)F)cc1 | -4.0 | -0.4 | -10.3 | -8.4 | 20.3
Cc1cc(NC(=O)C2C3C(=O)N(CCC(C)C)C(C(=O)NCc4ccccc4)C34C=CC2(C)O4)no1 (configuration not stated) | -10.4 | -1.5 | 1.8 | -2.3 | 46.1*
C=CCN1c2ccccc2[C@]23C[C@@H](C(=O)OC)N(C(=O)NCCC)C2=NC(C(=O)OC)=C(C(=O)OC)[C@H]13 | x | 0.2 | -13.8 | -11.6 | 19.3
COc1cc(NC(=O)C[n+]2ccc(C(=O)c3ccccc3)cc2)cc(OC)c1 | x | 0.4 | -0.4 | 4.9 | 42.5*
NS(=O)(=O)c1ccc(NC(=O)COC(=O)C23CC4CC(CC(C4)C2)C3)cc1 | -0.9 | 4.3 | 4.9 | 2.1 | 2.7
COc1ccc(CCC(=O)Nc2nc3ccccc3[nH]2)cc1 | -12.6 | -2.5 | 70.3* | 20.6 | -0.8
CC(C)(C)NC(=O)COC(=O)c1ccccc1NC(=O)c1ccco1 | 0.0 | 1.1 | -13.3 | -17.5 | 5.7
NC(=O)c1ccc2c(c1)S(=O)(=O)c1ccccc1C2=O | 2.8 | -1.0 | -12.5 | -14.9 | 64.6*
CCOC(=O)Cn1c(=O)oc2cc(S(=O)(=O)NC3CCCc4ccccc43)ccc21 (configuration not stated) | 27.8* | 0.2 | 14.2 | -7.6 | 7.8
C=CCOc1c(CCC)cc(CCC)cc1C(N)=O | -22.9 | 1.1 | 93.8* | 2.8 | -1.6
Cc1sc2nc(CSC(C)C(=O)N(C)CC(=O)Nc3ccccc3C(F)(F)F)[nH]c(=O)c2c1C (configuration not stated) | x | 6.9 | -23.1 | 6.8 | 70.8*
CCn1c(CSc2nc3ccccc3s2)nc2ccccc21 | -4.8 | 1.4 | 54.7* | 79.2* | 100.4*
O=C(COC(=O)c1ccc2c(c1)S(=O)(=O)c1ccccc1C2=O)NC1CC1 | -18.2 | -0.6 | -15.3 | -20.5 | 50.8*
CC(Oc1ccc(Br)cc1)C(=O)Nc1ccncc1 (configuration not stated) | 2.6 | 3.7 | -0.7 | 0.2 | 13.6
C=CCOC(=O)C1=C(C)N=C2SCCC(=O)N2C1c1ccc(OC(=O)c2ccco2)cc1 (configuration not stated) | 25.5* | -1.9 | 1.7 | -4.3 | 6.1
CSc1ncccc1C(=O)Nc1ccc(F)c(F)c1F | 15.5* | -0.4 | -6.9 | -14.3 | 5.5
O=C(COC(=O)c1ccccc1Cc1ccccc1)Nc1ccc(SC(F)F)cc1 | 0.2 | 5.0 | 42.0* | 5.8 | 25.9
CCOC(=O)CSc1nc2c(c(-c3ccc(C)o3)c1C#N)CCCC2 | -7.1 | 1.9 | 32.8* | -31.6 | 15.0
C=CC1=C2C=C(C3CC3)N(CCCN(CC)CC)C=C2C(=O)C(C)(OC(=O)c2ccco2)C1=O (configuration not stated) | x | 0.2 | -7.5 | -31.8 | 38.1
Cc1nc2ccc(NC(=O)c3ccc(Cl)s3)cc2s1 | -0.1 | 0.3 | 32.9* | 7.6 | 47.9*
Cc1ccc(S(=O)(=O)N/N=C/c2cccc([N+](=O)[O-])c2)cc1 | 3.1 | 0.2 | -6.2 | -17.8 | 22.5
CCNS(=O)(=O)c1ccc(CCC(N)=O)cc1 | 19.0* | -1.1 | -7.3 | -0.2 | 8.5
CCCNC(=S)Nc1ccc(Cl)cc1Cl | -6.4 | 1.6 | -4.3 | 0.9 | 5.8
O=C1c2cc([N+](=O)[O-])ccc2-c2ncccc21 | -9.7 | 2.7 | 3.1 | -15.5 | 67.2*

Assay outcomes: PubChem BioAssay, several laboratories
